Experimental data reported in ChEMBL document CHEMBL1158499, “Synthesis and antidepressant activity of optical isomers of 2-(4-benzylpiperazin-1-yl)-1-(5-chloro-6-methoxynaphthalen-2-yl) propan-1-ol (SIPI5056)” (Bioorg Med Chem Lett, 2010).

Assays:
[1] = (§1) Toxicity in po dosed mouse; type: organism-based; settings: in vivo
Summary of the method: (§2)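 Acute toxicity was tested in mice given the compound orally. The LD50 was reported in mg/kg or g/kg.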

Transporter = Transporter (Rattus norvegicus, UniProt Q63380); assay: Inhibition of [3H]norepinephrine reuptake at rat brain frontal cortex norepinephrine transporter; type: tissue-based
Summary of the method: (§3)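 Rat frontal cortex synaptosomes prepared at 4 °C: tissue homogenized in ice-cold 0.32 M sucrose, spun at 1500g for 10 min, and the supernatant spun at 20,000g for 30 min. The pellet was resuspended in buffer and protein measured. Synaptosomes were preincubated with compound 5 min at 37 °C, then given 300 nM [3H]-DA or [3H]-NA for 5 min at 37 °C. Uptake was stopped on ice and samples filtered and washed with artificial cerebral fluid before scintillation counting. Active uptake was taken as the 37 °C minus 0 °C difference.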

Mus musculus [2] = assay: Antidepressant activity in po dosed mouse by forced tail suspension assay; type: functional
Summary of the method: (§4)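 Mice received a single oral dose of each isomer; the ED50 (mg/kg) was derived from the forced swimming and tail suspension tests.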

[3] = biological target: Sodium-dependent dopamine transporter (Rattus norvegicus, UniProt P23977); assay: Inhibition of [3H]dopamine reuptake at rat brain frontal cortex dopamine transporter; type: tissue-based; summary of the method: as §3
[4] = biological target: Sodium-dependent serotonin transporter (Rattus norvegicus, UniProt P31652); assay: Inhibition of [3H]5HT reuptake at rat brain frontal cortex serotonin transporter; type: tissue-based
Summary of the method: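 Rats were decapitated and the frontal cortex was dissected on ice. The tissue was homogenised in ice-cold 0.32 M sucrose and spun at 1500g for 10 min, then the supernatant at 20,000g for 30 min (4 °C). Synaptosomes were preincubated with compound for 5 min at 37 °C. [3H]-5-HT (300 nM) was added for 5 min at 37 °C. The reaction was stopped on ice, then filtered and counted. Active uptake was taken as the 37 °C minus 0 °C difference.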

Mus musculus [5] = assay: as §1; type: organism-based; settings: in vivo; summary of the method: as §2
Mus musculus [6] = assay: Antidepressant activity in po dosed mouse by forced swimming test; type: functional; summary of the method: as §4

Sequence of Sodium-dependent dopamine transporter (P23977 whole entry): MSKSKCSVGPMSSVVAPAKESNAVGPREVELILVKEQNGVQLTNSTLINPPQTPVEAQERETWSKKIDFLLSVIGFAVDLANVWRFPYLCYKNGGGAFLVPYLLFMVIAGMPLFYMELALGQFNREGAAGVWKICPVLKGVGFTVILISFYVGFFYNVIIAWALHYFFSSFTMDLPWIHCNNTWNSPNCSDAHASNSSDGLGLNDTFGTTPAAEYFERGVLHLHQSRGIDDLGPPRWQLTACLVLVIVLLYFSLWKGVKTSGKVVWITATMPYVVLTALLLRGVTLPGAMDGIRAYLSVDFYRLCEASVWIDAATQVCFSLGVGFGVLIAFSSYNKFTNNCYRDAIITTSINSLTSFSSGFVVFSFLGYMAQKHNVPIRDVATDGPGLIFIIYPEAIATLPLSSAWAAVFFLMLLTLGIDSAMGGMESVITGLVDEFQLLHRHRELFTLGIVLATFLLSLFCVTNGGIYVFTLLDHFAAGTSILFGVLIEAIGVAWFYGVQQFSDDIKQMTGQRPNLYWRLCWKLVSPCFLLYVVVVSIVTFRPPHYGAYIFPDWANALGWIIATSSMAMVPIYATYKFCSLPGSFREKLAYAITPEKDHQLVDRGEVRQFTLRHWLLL
Sequence of Transporter (Q63380 whole entry): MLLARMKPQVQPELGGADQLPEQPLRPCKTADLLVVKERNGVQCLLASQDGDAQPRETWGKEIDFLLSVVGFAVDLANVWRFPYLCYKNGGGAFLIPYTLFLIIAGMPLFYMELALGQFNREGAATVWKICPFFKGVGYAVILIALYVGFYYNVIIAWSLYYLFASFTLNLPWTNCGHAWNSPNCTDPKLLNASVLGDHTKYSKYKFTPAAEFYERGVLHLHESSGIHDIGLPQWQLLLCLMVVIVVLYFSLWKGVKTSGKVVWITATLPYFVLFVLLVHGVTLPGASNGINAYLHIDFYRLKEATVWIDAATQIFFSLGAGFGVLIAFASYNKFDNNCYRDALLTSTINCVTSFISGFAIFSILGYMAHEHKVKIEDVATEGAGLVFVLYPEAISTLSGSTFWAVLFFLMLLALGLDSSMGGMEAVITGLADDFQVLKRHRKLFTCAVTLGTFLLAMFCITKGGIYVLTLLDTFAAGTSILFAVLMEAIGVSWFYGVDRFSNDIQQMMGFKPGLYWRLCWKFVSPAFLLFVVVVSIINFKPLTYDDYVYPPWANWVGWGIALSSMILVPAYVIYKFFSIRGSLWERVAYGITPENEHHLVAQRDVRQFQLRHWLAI
Sequence of Sodium-dependent serotonin transporter (P31652 whole entry): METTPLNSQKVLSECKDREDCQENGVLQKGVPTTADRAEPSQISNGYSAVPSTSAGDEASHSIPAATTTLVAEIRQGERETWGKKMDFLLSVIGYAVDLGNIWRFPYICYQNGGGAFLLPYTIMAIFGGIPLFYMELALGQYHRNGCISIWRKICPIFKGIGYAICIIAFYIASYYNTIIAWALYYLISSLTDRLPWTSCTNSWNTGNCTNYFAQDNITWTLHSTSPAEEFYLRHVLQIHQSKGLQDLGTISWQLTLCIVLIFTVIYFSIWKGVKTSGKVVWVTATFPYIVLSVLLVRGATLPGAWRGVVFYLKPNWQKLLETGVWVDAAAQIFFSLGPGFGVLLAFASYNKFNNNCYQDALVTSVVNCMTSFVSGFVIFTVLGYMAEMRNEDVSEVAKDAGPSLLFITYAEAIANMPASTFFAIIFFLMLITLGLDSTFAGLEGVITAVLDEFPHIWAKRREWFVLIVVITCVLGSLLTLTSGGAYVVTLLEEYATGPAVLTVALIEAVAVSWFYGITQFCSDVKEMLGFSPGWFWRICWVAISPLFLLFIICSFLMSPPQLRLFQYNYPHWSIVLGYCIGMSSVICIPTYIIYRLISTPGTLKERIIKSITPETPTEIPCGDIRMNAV

Compound | LD50 [1] [mg/kg] | IC50 (Transporter) [µM] | ED50 (Mus musculus [2]) [mg/kg] | IC50 [3] [µM] | IC50 [4] [µM] | LD50 (Mus musculus [5]) [mg/kg] | ED50 (Mus musculus [6]) [mg/kg]
COc1ccc2cc([C@@H](O)[C@@H](C)N3CCN(Cc4ccccc4)CC3)ccc2c1Cl | 200 | 1.25 | 24.5 | > 1000 | 0.375 | – | –
COc1ccc2cc([C@H](O)[C@H](C)N3CCN(Cc4ccccc4)CC3)ccc2c1Cl | – | 0.425 | 27.9 | > 1000 | 0.825 | 300 | –
COc1ccc2cc([C@H](O)[C@@H](C)N3CCN(Cc4ccccc4)CC3)ccc2c1Cl | – | 7 | 16.5 | 10 | 0.548 | 1171 | 24.5
COc1ccc2cc([C@@H](O)[C@H](C)N3CCN(Cc4ccccc4)CC3)ccc2c1Cl | 1030 | 0.185 | 12.6 | – | – | – | –
COc1ccc2cc([C@H](O)[C@H](C)N3CCN(Cc4ccccc4)CC3)ccc2c1Cl (racemic) | – | – | – | – | – | > 1500 | –
COc1ccc2cc([C@H](O)[C@@H](C)N3CCN(Cc4ccccc4)CC3)ccc2c1Cl (racemic) | – | – | – | – | – | > 220 | –
